These results are taken from ChEMBL document CHEMBL1240389, “In vitro and in vivo activities of the novel anticytomegalovirus compound AIC246” (Antimicrob Agents Chemother, 2010).

pEC50: −log10 of the molar value. The source made the active and inactive calls. The rule behind the calls is not given here.

Experiment [1] deals with Human betaherpesvirus 5. The experiment is described as follows: Antiviral activity against human cytomegalovirus AD169 infected in NHDF assessed as inhibition of virus-induced cytopathic effect after 6 to 7 days by giemsa staining. In kind it is functional, organism-based. Conditions: Human betaherpesvirus 5, AD169, NHDF. The essentials:
(§1)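 NHDF cells (1 × 10⁴/well) mixed with cell-free virus (MOI 0.03) or with infected-cell suspension (MOI 0.001 to 0.002). Compound was added from DMSO stocks in 2-fold serial dilutions, final 250 to 0.00005 μM, in duplicates. Plates were incubated 6 to 7 days at 37°C or until 100% CPE in virus control, then fixed and stained with Giemsa/formalin and scored microscopically. EC₅₀ is 50% CPE inhibition versus untreated infected control.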

Experiment [2] has as its system Human betaherpesvirus 5. In words: Antiviral activity against human cytomegalovirus Davis xenograft mouse model assessed as reduction of viral load at 10 to 100 mg/kg, po QD for 9 days measured post last dose. In kind it is functional, organism-based. An outline of the steps: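 NOD SCID mice (18 to 25 g) implanted subcutaneously (dorsoscapular) with Gelfoam sponges seeded with 1 × 10⁶ NHDF cells infected with strain Davis (MOI 0.03), bFGF-treated. From 4 h post-transplant, dosed orally by gavage once daily for 9 days in 2% DMSO/0.5% methylcellulose-PBS, 10 ml/kg. Implants then collagenase-digested; recovered cells titrated by plaque assay on NHDF (PFU/ml).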

Experiment [3] has as its system Human betaherpesvirus 5. In words: Antiviral activity against human cytomegalovirus isolate Ba infected in NHDF assessed as inhibition of virus-induced cytopathic effect after 6 to 7 days by giemsa staining. Format: functional, organism-based. The settings on record: Human betaherpesvirus 5, isolate Ba. The essentials:
as §1

Experiment [4] concerns Human betaherpesvirus 5. In words: Antiviral activity against ganciclovir-resistant human cytomegalovirus isolate 1947R infected in NHDF assessed as inhibition of virus-induced cytopathic effect after 6 to 7 days by giemsa staining. Format: functional, organism-based. The settings on record: Human betaherpesvirus 5, isolate 1947R. An outline of the steps:
(§2)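 Cell-associated virus (infected NHDF cells) used as inoculum, at MOI 0.001 to 0.002, mixed with uninfected NHDF (1 × 10⁴ to 3 × 10⁴ cells/well). Compound was added in 2-fold serial dilutions, final 250 to 0.00005 μM, in duplicates. Incubation was 6 to 7 days at 37°C, followed by Giemsa/formalin staining and visual CPE scoring. EC₅₀ is 50% CPE inhibition versus untreated infected control; at least two independent experiments.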

In experiment [5] the test system is Human betaherpesvirus 5. In words: Antiviral activity against human cytomegalovirus AD169 infected in NHDF at 50 nM treated after 57 hrs postinfection measured after 7 days by GFP-based fluorescent reduction assay. In kind it is functional, organism-based.
Experiment [6] has as its system Human betaherpesvirus 5. In words: Antiviral activity against human cytomegalovirus isolate 472 infected in NHDF assessed as inhibition of virus-induced cytopathic effect after 6 to 7 days by giemsa staining. Format: functional, organism-based. The settings on record: Human betaherpesvirus 5, isolate 472, NHDF. The essentials: as §1
Experiment [7] concerns Human herpesvirus 5 strain AD169. In words: Antiviral activity against ganciclovir-resistant human cytomegalovirus AD169 UL97 M460I infected in NHDF assessed as inhibition of virus-induced cytopathic effect after 6 to 7 days by giemsa staining. Conditions: Human betaherpesvirus 5, UL97 M460I. In kind it is functional, organism-based. The essentials: as §1
Experiment [8] has as its system Human betaherpesvirus 5. In words: Antiviral activity against human cytomegalovirus isolate E16415S infected in NHDF assessed as inhibition of virus-induced cytopathic effect after 6 to 7 days by giemsa staining. Format: functional, organism-based. Conditions: Human betaherpesvirus 5, isolate E16415S. The essentials:
as §2

The subject of experiment [9] is Human betaherpesvirus 5. In words: Antiviral activity against human cytomegalovirus infected in human HS27 cells after 7 days by GFP-based fluorescent reduction assay. The settings on record: Human betaherpesvirus 5, HS27, 168 h. In kind it is functional, organism-based. An outline of the steps:
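GFP reduction assay run in HS27 foreskin fibroblasts instead of NHDF, infected with AD169-GFP; compounds in 3-fold serial dilutions, 7 days at 37°C, GFP units read by camera-based fluorescence detector after PBS exchange. EC50 from % GFPU reduction versus drug-free infected control; at least triplicate experiments.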

In experiment [10] the test system is Human betaherpesvirus 5. The experiment is described as follows: Antiviral activity against ganciclovir-resistant human cytomegalovirus isolate E17251S infected in NHDF assessed as inhibition of virus-induced cytopathic effect after 6 to 7 days by giemsa staining. Format: functional, organism-based. The settings on record: Human betaherpesvirus 5, isolate E17251S. The essentials:
as §2

Experiment [11] relates to Human betaherpesvirus 5. The experiment is described as follows: Antiviral activity against human cytomegalovirus Davis infected in NHDF assessed as inhibition of virus-induced cytopathic effect after 6 to 7 days by giemsa staining. In kind it is functional, organism-based. Conditions: Human betaherpesvirus 5, Davis. An outline of the steps:
as §1

Experiment [12] relates to Human betaherpesvirus 5. In words: Antiviral activity against human cytomegalovirus RV-HG infected in NHDF after 7 days by GFP-based fluorescent reduction assay. Format: functional, organism-based. Conditions: Human betaherpesvirus 5, RV-HG, 168 h. An outline of the steps:
(§3)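 Incubated 7 days at 37°C, medium swapped for PBS, GFP units read by CCD-camera fluorescence imager. EC50/EC90 from % GFPU reduction versus untreated infected wells by nonlinear regression; at least triplicate experiments.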

In experiment [13] the test system is Human betaherpesvirus 5. The experiment is described as follows: Antiviral activity against 0.003 MOI human cytomegalovirus AD169 infected in NHDF after 7 days by GFP-based fluorescent reduction assay. In kind it is functional, organism-based. The settings on record: Human betaherpesvirus 5, AD169, NHDF, 168 h. An outline of the steps: (§4)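 NHDF cells (1.5 × 10⁴/well) infected with GFP-expressing HCMV AD169 at the stated MOI (range 0.003 to 1 tested). After adsorption the inoculum was replaced, and compound was added in 3-fold serial dilutions, each at least in duplicate. Cells were incubated 7 days at 37°C, then GFP units were read by CCD camera in PBS. EC₅₀ was taken as the % GFPU reduction versus no-drug control. At least triplicate experiments.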

Experiment [14] has as its system Human betaherpesvirus 5. The experiment is described as follows: Antiviral activity against human cytomegalovirus isolate La infected in NHDF assessed as inhibition of virus-induced cytopathic effect after 6 to 7 days by giemsa staining. In kind it is functional, organism-based. Conditions: Human betaherpesvirus 5, isolate La. The essentials: as §1
Experiment [15] concerns Human betaherpesvirus 5. In words: Antiviral activity against human cytomegalovirus infected in NHDF after 7 days by GFP-based fluorescent reduction assay. In kind it is functional, organism-based. The settings on record: Human betaherpesvirus 5, NHDF, 168 h. An outline of the steps: (§5)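 Fibroblasts of the stated type (1.5 × 10⁴/well) infected with GFP-expressing recombinant AD169 (HCMV-GFP MOI 0.1 or RV-HG MOI 0.2 to 0.5). After adsorption the inoculum was replaced, with 3-fold serial compound dilutions at least in duplicate, and 7 days at 37°C. GFP units were read by CCD camera in PBS. EC₅₀ was derived from GFPU reduction versus untreated infected wells; at least triplicate runs.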

The subject of experiment [16] is Human betaherpesvirus 5. The experiment is described as follows: Antiviral activity against 0.1 MOI human cytomegalovirus AD169 infected in NHDF after 7 days by GFP-based fluorescent reduction assay. In kind it is functional, organism-based. The settings on record: Human betaherpesvirus 5, AD169, NHDF, 168 h. The essentials: as §4
For experiment [17], the system named is Human betaherpesvirus 5. In words: Antiviral activity against human cytomegalovirus isolate Se infected in NHDF assessed as inhibition of virus-induced cytopathic effect after 6 to 7 days by giemsa staining. In kind it is functional, organism-based. Conditions: Human betaherpesvirus 5, isolate Se. The essentials:
as §1

Experiment [18] has as its system Human betaherpesvirus 5. The experiment is described as follows: Antiviral activity against 0.01 MOI human cytomegalovirus AD169 infected in NHDF after 7 days by GFP-based fluorescent reduction assay. The settings on record: Human betaherpesvirus 5, AD169, NHDF, 168 h.
Experiment [19] relates to Human betaherpesvirus 5. In words: Antiviral activity against human cytomegalovirus AD169 infected in NHDF assessed as inhibition of virus replication at 50 nM measured after 24 to 72 hrs of compound wash by fluorescence assay. In kind it is functional, organism-based.
The test system of experiment [20] is Human betaherpesvirus 5. The experiment is described as follows: Antiviral activity against human cytomegalovirus AD169 infected in NHDF after 7 days by GFP-based fluorescent reduction assay. In kind it is functional, organism-based. The settings on record: Human betaherpesvirus 5, AD169, NHDF, 168 h. An outline of the steps:
as §3

Experiment [21] deals with Human betaherpesvirus 5. In words: Antiviral activity against human cytomegalovirus infected in NHLF after 7 days by GFP-based fluorescent reduction assay. In kind it is functional, organism-based. The settings on record: Human betaherpesvirus 5, 168 h. An outline of the steps: as §5
Experiment [22] has as its system Human betaherpesvirus 5. The experiment is described as follows: Antiviral activity against human cytomegalovirus AD169 infected in NHDF assessed as inhibition of virus replication at 50 nM after 96 hrs by fluorescence assay. In kind it is functional, organism-based.

`COc1cccc(N2CCN(C3=Nc4c(F)cccc4[C@H](CC(=O)O)N3c3cc(C(F)(F)F)ccc3OC)CC2)c1` [LETERMOVIR]: the pEC50 in the experiment with Human betaherpesvirus 5 [1] was 8.30; in the experiment on Human betaherpesvirus 5 [3], 8.24; in the experiment with Human betaherpesvirus 5 [4], 8.64; in the experiment on Human betaherpesvirus 5 [6], 8.74; in experiment [7], 8.41; in the experiment with Human betaherpesvirus 5 [8], 8.59. Also, the negative-log EC50 (pEC50) is 8.25 in the experiment with Human betaherpesvirus 5 [9]; 8.21 in the experiment on Human betaherpesvirus 5 [10]; 8.40 in the experiment with Human betaherpesvirus 5 [11]; 8.31 with Human betaherpesvirus 5 [12]; 8.89 in the experiment with Human betaherpesvirus 5 [13]; 8.47 with Human betaherpesvirus 5 [14]. Also, the pEC50 was 8.46 in the experiment on Human betaherpesvirus 5 [15]; 8.47 in the experiment on Human betaherpesvirus 5 [16]; 8.51 in the experiment with Human betaherpesvirus 5 [17]; 8.82 in the experiment with Human betaherpesvirus 5 [18]; 8.42 in the experiment with Human betaherpesvirus 5 [20]; 8.30 with Human betaherpesvirus 5 [21]. For the same compound, the inhibition result in the experiment on Human betaherpesvirus 5 [2] was “Active”. The outcome in the experiment with Human betaherpesvirus 5 [5] was inactive. Besides, the EC90 in the experiment on Human betaherpesvirus 5 [12] was determined as 7.1 nM; in the experiment with Human betaherpesvirus 5 [20] it was 5.1 nM. Also, the outcome with Human betaherpesvirus 5 [19] and with Human betaherpesvirus 5 [22] was Active.
